The text below walks through data of ChEMBL document CHEMBL2074148, “Interaction of human and rat organic anion transporter 2 with various cephalosporin antibiotics” (Eur J Pharmacol, 2003).

By IC50 is commonly meant the concentration that gives 50% inhibition. Low readings indicate greater potency, high ones weaker potency. Broadly, the Km is the substrate concentration at which the rate is half of its maximum.

Common to all, as to type: functional, cell-based
The target in data set [1] is T1, Solute carrier family 22 member 7 (Rattus norvegicus, UniProt Q5RLM2).
T1 sequence (Q5RLM2 whole entry): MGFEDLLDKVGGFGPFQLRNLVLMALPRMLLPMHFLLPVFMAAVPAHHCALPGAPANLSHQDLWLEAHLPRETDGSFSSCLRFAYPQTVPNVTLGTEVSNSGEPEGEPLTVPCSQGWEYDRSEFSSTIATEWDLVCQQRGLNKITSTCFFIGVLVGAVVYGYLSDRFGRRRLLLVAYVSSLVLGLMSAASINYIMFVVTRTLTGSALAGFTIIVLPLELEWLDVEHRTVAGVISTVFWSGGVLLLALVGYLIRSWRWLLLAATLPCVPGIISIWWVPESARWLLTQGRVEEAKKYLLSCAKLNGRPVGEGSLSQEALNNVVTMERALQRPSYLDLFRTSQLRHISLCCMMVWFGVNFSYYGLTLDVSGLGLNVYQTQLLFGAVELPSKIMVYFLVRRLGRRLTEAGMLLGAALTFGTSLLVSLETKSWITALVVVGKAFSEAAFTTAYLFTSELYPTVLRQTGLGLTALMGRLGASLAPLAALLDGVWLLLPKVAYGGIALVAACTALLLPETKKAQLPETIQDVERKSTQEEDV
Nature of the data set: (§1) TP_TRANSPORTER: inhibition of PGF2alpha in OAT2-S2 cells. Summed up: (§2)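 S2 cells stably expressing human or rat OAT2, seeded at 1 × 10^5 cells/well and grown for 2 days. Washed, then preincubated 10 min at 37 °C in D-PBS (pH 7.4). Uptake of 50 nM [3H]prostaglandin F2α measured at 37 °C with or without various concentrations of cephalosporin: 20 s for human OAT2, 2 min for rat OAT2. Stopped with ice-cold D-PBS; cells lysed in 0.1 N NaOH; scintillation counting.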

Data set [2] deals with T2, Solute carrier family 22 member 7 (Homo sapiens, UniProt Q9Y694).
T2 sequence (Q9Y694 whole entry): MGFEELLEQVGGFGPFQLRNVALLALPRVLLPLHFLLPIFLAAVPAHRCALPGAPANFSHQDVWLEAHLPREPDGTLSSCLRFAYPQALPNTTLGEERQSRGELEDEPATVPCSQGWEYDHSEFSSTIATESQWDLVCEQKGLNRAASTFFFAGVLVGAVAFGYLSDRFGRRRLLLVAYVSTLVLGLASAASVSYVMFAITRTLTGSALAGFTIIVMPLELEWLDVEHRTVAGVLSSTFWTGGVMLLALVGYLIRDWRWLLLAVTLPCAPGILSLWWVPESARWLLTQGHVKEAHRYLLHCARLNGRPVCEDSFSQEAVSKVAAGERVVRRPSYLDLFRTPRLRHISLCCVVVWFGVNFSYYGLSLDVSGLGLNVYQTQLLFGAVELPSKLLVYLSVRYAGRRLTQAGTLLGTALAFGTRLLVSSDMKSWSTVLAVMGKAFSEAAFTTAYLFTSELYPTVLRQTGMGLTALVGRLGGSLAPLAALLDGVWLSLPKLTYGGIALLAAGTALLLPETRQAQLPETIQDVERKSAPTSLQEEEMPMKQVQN
Described as §1. Summed up:
as §2

In data set [3] the target is T3, Organic anion transporter 3 (Homo sapiens, UniProt Q8TCC7).
T3 sequence (Q8TCC7 whole entry): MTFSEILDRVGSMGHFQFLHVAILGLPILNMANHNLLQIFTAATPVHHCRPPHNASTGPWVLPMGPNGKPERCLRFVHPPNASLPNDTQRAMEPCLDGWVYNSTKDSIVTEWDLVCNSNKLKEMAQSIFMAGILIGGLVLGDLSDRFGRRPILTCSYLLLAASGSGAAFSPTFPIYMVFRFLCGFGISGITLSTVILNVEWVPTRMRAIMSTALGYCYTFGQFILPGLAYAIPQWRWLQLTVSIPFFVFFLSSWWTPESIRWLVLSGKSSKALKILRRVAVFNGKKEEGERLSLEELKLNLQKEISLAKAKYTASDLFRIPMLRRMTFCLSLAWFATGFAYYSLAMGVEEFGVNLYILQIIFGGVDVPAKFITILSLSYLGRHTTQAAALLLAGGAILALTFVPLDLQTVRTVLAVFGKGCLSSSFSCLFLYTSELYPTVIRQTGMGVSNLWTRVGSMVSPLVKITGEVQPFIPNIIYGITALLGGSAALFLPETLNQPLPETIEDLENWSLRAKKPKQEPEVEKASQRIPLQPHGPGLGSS
Nature of the data set: TP_TRANSPORTER: cell viability in OAT3-S2 cells. In a few lines: (§3)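 S2 cells stably transfected with the human OAT (pcDNA3.1), alongside mock-transfected controls, were seeded at 1 × 10^5 cells/well and cultured for 2 days. Cells were then exposed to 5 mM cephalosporin, with or without 1 mM probenecid, at 33 °C for 24 h. MTT was added for a further 4 h at 33 °C. Cells were solubilized in isopropanol/HCl and OD read at 570 nm (630 nm reference). Four determinations; mean ± S.E.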

Data set [4] addresses T4, Solute carrier family 22 member 11 (Homo sapiens, UniProt Q9NSA0).
T4 sequence (Q9NSA0 whole entry): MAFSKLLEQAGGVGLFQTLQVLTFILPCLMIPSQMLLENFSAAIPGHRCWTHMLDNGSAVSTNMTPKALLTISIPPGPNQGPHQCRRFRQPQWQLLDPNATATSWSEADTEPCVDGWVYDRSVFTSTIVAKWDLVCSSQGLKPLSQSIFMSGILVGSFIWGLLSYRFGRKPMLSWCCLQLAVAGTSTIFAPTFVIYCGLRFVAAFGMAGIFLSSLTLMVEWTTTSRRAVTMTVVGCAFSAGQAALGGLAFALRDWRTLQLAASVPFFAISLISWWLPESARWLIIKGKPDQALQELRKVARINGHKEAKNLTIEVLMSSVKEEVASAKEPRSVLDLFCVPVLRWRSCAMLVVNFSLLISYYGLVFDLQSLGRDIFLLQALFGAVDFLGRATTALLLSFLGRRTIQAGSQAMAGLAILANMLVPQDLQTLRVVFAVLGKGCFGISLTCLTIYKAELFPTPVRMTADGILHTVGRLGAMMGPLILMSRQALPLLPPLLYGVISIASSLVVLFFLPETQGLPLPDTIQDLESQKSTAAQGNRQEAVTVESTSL
Nature of the data set: TP_TRANSPORTER: cell viability in OAT4-S2 cells. Summed up: as §3

Substrate in data set [5]: CCCCC[C@H](O)/C=C/[C@@H]1[C@@H](C/C=C\CCCC(=O)O)[C@@H](O)C[C@H]1O
Nature of the data set: TP_TRANSPORTER: uptake in OAT2-S2 cells.

In the case of `Cn1nnnc1SCC1=C(C(=O)O)N2C(=O)[C@@H](NC(=O)[C@H](O)c3ccccc3)[C@H]2SC1` [CEFAMANDOLE], the half-maximal inhibitory concentration (IC50) in data set [1] was found to be 3180 µM; in data set [2] it was 1570 µM.

Consider `CCN1CCN(C(=O)N[C@@H](C(=O)N[C@@H]2C(=O)N3C(C(=O)O)=C(CSc4nnnn4C)CS[C@H]23)c2ccc(O)cc2)C(=O)C1=O` [CEFOPERAZONE], for which the figures for the IC50 in data set [1] and in data set [2] were 1620 µM and 1330 µM, respectively.

On to `CO/N=C(\C(=O)N[C@@H]1C(=O)N2C(C(=O)O)=C(COC(C)=O)CS[C@H]12)c1csc(N)n1` [CEFOTAXIME], for which the IC50 in data set [1] is > 5000 µM; in data set [2], 4680 µM.

`O=C(Cc1cccs1)N[C@@H]1C(=O)N2C(C(=O)[O-])=C(C[n+]3ccccc3)CS[C@H]12` [CEPHALORIDINE]: the Activity entry in data set [3] and in data set [4] was “substrate []” throughout. The IC50 in data set [1] was > 5000 µM; in data set [2] it was 4480 µM.

For `CC(=O)OCC1=C(C(=O)O)N2C(=O)[C@@H](NC(=O)Cc3cccs3)[C@H]2SC1` [CEPHALOTHIN], the values for the IC50 in data set [1] and in data set [2] were 1500 µM and 1410 µM, respectively.

B1: Solute carrier family 22 member 7 (Rattus norvegicus) (protein)
chain: MGFEDLLDKVGGFGPFQLRNLVLMALPRMLLPMHFLLPVFMAAVPAHHCALPGAPANLSHQDLWLEAHLPRETDGSFSSCLRFAYPQTVPNVTLGTEVSNSGEPEGEPLTVPCSQGWEYDRSEFSSTIATEWDLVCQQRGLNKITSTCFFIGVLVGAVVYGYLSDRFGRRRLLLVAYVSSLVLGLMSAASINYIMFVVTRTLTGSALAGFTIIVLPLELEWLDVEHRTVAGVISTVFWSGGVLLLALVGYLIRSWRWLLLAATLPCVPGIISIWWVPESARWLLTQGRVEEAKKYLLSCAKLNGRPVGEGSLSQEALNNVVTMERALQRPSYLDLFRTSQLRHISLCCMMVWFGVNFSYYGLTLDVSGLGLNVYQTQLLFGAVELPSKIMVYFLVRRLGRRLTEAGMLLGAALTFGTSLLVSLETKSWITALVVVGKAFSEAAFTTAYLFTSELYPTVLRQTGLGLTALMGRLGASLAPLAALLDGVWLLLPKVAYGGIALVAACTALLLPETKKAQLPETIQDVERKSTQEEDV
In the case of B1, the Km in data set [5] came to 0.414 µM.
